Test results: ChEMBL document CHEMBL1144425, “Design of benzophenone-containing photoactivatable linear vasopressin antagonists: pharmacological and photoreactive properties” (J Med Chem, 2005)

Columns and labels:
Vasopressin V1a receptor [1] = biological target: Vasopressin V1a receptor (Homo sapiens, UniProt P37288); test: Binding affinity against human vasopressin V1a receptor expressed in CHO cells; assay type: cell-based
Summary of the method: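 Competition binding on membranes of CHO cells expressing the human V1a receptor (2 to 3 µg protein). Each compound was tested at 10^-12 to 10^-6 M against a radioiodinated linear antagonist (45-80 pM). Incubation was 1 h at 30 °C in 50 mM Tris, 5 mM MgCl2, pH 7.4, with 1 mg/mL BSA, in triplicate, then GF/C filtration. Data were fitted by nonlinear least-squares regression.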

Vasopressin V1a receptor [2] = biological target: Vasopressin V1a receptor (Rattus norvegicus, UniProt P30560); test: Binding affinity against rat vasopressin V1a receptor
Sequence of Vasopressin V1a receptor (Rattus norvegicus, UniProt P30560) (P30560 whole entry): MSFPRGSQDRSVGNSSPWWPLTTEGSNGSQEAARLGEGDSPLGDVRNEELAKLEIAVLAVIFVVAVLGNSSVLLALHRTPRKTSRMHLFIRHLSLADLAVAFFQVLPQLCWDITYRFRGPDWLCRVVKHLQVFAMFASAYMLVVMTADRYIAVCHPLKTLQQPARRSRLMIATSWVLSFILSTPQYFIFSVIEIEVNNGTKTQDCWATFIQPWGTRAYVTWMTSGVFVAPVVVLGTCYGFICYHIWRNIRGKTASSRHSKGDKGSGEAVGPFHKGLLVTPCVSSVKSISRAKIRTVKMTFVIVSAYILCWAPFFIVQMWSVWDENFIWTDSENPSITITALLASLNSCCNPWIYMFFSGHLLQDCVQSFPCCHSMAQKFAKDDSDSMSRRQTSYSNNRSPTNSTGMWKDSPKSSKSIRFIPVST

Sequence of Vasopressin V1a receptor (Homo sapiens, UniProt P37288) (P37288 whole entry): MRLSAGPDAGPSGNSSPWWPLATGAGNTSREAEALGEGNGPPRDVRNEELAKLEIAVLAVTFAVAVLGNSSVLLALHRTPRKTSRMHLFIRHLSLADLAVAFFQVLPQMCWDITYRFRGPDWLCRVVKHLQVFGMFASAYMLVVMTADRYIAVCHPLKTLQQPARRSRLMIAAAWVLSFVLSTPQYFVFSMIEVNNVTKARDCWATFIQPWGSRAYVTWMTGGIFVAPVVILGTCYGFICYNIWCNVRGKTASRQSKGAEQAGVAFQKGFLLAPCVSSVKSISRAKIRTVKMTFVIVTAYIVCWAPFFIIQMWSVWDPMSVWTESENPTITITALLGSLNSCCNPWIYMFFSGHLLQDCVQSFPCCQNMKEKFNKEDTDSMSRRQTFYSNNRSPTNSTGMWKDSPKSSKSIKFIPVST

| Structure (SMILES) | Ki (Vasopressin V1a receptor [1]; cho) | Ki (Vasopressin V1a receptor [1]) | other results |
| --- | --- | --- | --- |
| N=C(N)NCCC[C@H](NC(=O)[C@@H]1CCCN1C(=O)[C@H](CCCNC(=N)N)NC(=O)[C@H](CC(N)=O)NC(=O)[C@H](CCC(N)=O)NC(=O)[C@H](Cc1ccccc1)NC(=O)[C@@H](N)Cc1ccc(C(=O)c2ccccc2)cc1)C(=O)N[C@@H](Cc1ccc(O)c(I)c1)C(N)=O | 0.148 µM |  |  |
| NC(=O)CC[C@H](NC(=O)[C@H](Cc1ccccc1)NC(=O)[C@H](N)Cc1ccc(C(=O)c2ccccc2)cc1)C(=O)N[C@@H](CC(N)=O)C(=O)N[C@@H](CCCN=C(N)N)C(=O)N1CCC[C@H]1C(=O)N[C@@H](CCCN=C(N)N)C(=O)N[C@@H](Cc1ccc(O)c(I)c1)C(N)=O | 0.02 µM |  |  |
| NC(=O)CC[C@H](NC(=O)[C@H](Cc1ccccc1)NC(=O)[C@@H](Cc1ccc(C(=O)c2ccccc2)cc1)NC(=O)Cc1ccccc1)C(=O)N[C@@H](CC(N)=O)C(=O)N[C@@H](CCCN=C(N)N)C(=O)N1CCC[C@H]1C(=O)N[C@@H](CCCN=C(N)N)C(=O)N[C@@H](Cc1ccc(O)c(I)c1)C(N)=O |  | 0.0008 µM |  |
| COc1ccc(C[C@@H](NC(=O)c2ccc(C(=O)c3ccccc3)cc2)C(=O)N[C@@H](Cc2ccccc2)C(=O)N[C@@H](CCC(N)=O)C(=O)N[C@@H](CC(N)=O)C(=O)N[C@@H](CCCN=C(N)N)C(=O)N2CCC[C@H]2C(=O)N[C@@H](CCCN=C(N)N)C(=O)N[C@@H](Cc2ccc(O)c(I)c2)C(N)=O)cc1 |  | 0.018 µM |  |
| COc1ccc(C[C@@H](NC(=O)CCCc2ccc(N=[N+]=[N-])cc2)C(=O)N[C@@H](Cc2ccccc2)C(=O)N[C@@H](CCC(N)=O)C(=O)N[C@@H](CC(N)=O)C(=O)N[C@@H](CCCNC(=N)N)C(=O)N2CCC[C@H]2C(=O)N[C@@H](CCCNC(=N)N)C(=O)N[C@@H](Cc2ccc(O)c(I)c2)C(N)=O)cc1 |  |  | Ki (Vasopressin V1a receptor [2]): 0.00018 µM |
| COc1ccc(C[C@@H](NC(=O)CNC(=O)c2ccc(C(=O)c3ccccc3)cc2)C(=O)N[C@@H](Cc2ccccc2)C(=O)N[C@@H](CCC(N)=O)C(=O)N[C@@H](CC(N)=O)C(=O)N[C@@H](CCCCN)C(=O)N2CCC[C@H]2C(=O)N[C@@H](CCCNC(=N)N)C(=O)N[C@@H](Cc2ccc(O)c(I)c2)C(N)=O)cc1 | 0.115 µM |  |  |

Now from value to molecule, other results behind:

| Ki (Vasopressin V1a receptor [1]; cho) | Ki (Vasopressin V1a receptor [1]) | Structure (SMILES) | other results |
| --- | --- | --- | --- |
| 0.462 µM |  | COc1ccc(C[C@@H](NC(=O)C(N)Cc2ccc(C(=O)c3ccccc3)cc2)C(=O)N[C@@H](Cc2ccccc2)C(=O)N[C@@H](CCC(N)=O)C(=O)N[C@@H](CC(N)=O)C(=O)N[C@@H](CCCNC(=N)N)C(=O)N2CCC[C@H]2C(=O)N[C@@H](CCCNC(=N)N)C(=O)N[C@@H](Cc2ccc(O)c(I)c2)C(N)=O)cc1 (stereo not given in full) |  |
| 1.49 µM |  | CC(=O)N[C@@H](Cc1ccc(C(=O)c2ccccc2)cc1)C(=O)N[C@@H](Cc1ccccc1)C(=O)N[C@@H](CCC(N)=O)C(=O)N[C@@H](CC(N)=O)C(=O)N[C@@H](CCCNC(=N)N)C(=O)N1CCC[C@H]1C(=O)N[C@@H](CCCNC(=N)N)C(=O)N[C@@H](Cc1ccc(O)c(I)c1)C(N)=O |  |
|  | 0.0025 µM | N=C(N)NCCC[C@H](NC(=O)[C@@H]1CCCN1C(=O)[C@H](CCCNC(=N)N)NC(=O)[C@H](CC(N)=O)NC(=O)[C@H](CCC(N)=O)NC(=O)[C@H](Cc1ccccc1)NC(=O)[C@H](Cc1ccc(C(=O)c2ccccc2)cc1)NC(=O)Cc1ccccc1)C(=O)N[C@@H](Cc1ccc(O)c(I)c1)C(N)=O |  |
| 0.024 µM |  | CC(=O)N[C@H](Cc1ccc(C(=O)c2ccccc2)cc1)C(=O)N[C@@H](Cc1ccccc1)C(=O)N[C@@H](CCC(N)=O)C(=O)N[C@@H](CC(N)=O)C(=O)N[C@@H](CCCNC(=N)N)C(=O)N1CCC[C@H]1C(=O)N[C@@H](CCCNC(=N)N)C(=O)N[C@@H](Cc1ccc(O)c(I)c1)C(N)=O |  |
